Assay [1] concerns the target Glycogen synthase kinase-3 beta (Homo sapiens, UniProt P49841). Put plainly: Binding affinity to recombinant GSK3B (unknown origin) assessed as change in melting temperature at 10 uM by DSF assay. Put shortly: (§1)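 Differential scanning fluorimetry on an in-house panel of 90 recombinant kinases. Stabilization is read as the shift in melting temperature (ΔTm) relative to ligand-free protein. Staurosporine served as the positive control, and binding was also compared against its ΔTm.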

In assay [2] the target is T1, Mitogen-activated protein kinase 15 (Homo sapiens) (UniProt Q8TD08).
T1 sequence (whole entry): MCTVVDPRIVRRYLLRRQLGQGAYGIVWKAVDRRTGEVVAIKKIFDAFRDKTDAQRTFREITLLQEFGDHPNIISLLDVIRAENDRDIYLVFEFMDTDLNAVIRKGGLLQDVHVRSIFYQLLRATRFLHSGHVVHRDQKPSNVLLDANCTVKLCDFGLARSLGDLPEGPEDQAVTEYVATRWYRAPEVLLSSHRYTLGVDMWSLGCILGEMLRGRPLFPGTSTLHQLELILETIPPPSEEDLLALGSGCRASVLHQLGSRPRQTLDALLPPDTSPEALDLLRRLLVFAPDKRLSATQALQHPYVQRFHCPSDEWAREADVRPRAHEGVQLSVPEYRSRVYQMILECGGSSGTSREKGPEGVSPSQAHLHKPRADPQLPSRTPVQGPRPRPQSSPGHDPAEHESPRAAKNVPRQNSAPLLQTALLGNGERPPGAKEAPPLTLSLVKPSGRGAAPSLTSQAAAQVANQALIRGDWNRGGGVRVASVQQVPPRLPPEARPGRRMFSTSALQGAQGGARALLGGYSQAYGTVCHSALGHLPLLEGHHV
The experiment in a line: Binding affinity to recombinant MAPK15 (unknown origin) assessed as change in melting temperature at 10 uM by DSF assay. Put shortly: as §1

In assay [3] the target is T2, Tyrosine-protein kinase Mer (Homo sapiens) (UniProt Q12866).
T2 sequence (whole entry): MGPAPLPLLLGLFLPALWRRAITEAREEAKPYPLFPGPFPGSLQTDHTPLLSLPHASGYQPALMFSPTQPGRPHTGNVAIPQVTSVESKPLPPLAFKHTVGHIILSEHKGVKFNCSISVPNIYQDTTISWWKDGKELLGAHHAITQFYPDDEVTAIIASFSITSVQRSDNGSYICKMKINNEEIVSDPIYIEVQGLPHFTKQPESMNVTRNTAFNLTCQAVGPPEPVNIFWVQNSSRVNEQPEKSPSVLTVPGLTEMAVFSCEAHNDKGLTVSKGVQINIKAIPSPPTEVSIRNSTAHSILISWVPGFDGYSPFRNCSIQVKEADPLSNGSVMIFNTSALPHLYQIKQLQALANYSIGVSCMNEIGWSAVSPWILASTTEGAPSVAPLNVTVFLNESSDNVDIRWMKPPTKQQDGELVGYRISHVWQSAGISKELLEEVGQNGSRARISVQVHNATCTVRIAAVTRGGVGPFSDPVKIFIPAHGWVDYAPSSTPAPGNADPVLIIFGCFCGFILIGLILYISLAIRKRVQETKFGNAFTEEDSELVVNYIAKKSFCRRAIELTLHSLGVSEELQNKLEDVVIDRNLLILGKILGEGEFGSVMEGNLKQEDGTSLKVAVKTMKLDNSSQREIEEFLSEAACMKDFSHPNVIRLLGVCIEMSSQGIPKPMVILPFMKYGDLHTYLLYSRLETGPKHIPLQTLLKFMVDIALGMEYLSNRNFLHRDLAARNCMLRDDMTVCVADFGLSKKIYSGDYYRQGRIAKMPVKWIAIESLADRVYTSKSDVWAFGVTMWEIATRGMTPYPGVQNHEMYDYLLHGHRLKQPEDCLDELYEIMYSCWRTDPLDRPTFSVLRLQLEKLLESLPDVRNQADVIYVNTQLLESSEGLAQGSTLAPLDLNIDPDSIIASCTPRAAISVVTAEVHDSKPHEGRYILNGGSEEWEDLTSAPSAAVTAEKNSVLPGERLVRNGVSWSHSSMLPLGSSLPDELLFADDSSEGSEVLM
Put plainly: Binding affinity to recombinant MERTK (unknown origin) assessed as change in melting temperature at 10 uM by DSF assay. In outline: as §1

Assay [4] concerns the target MAP/microtubule affinity-regulating kinase 3 (Homo sapiens) (UniProt P27448). Put plainly: Inhibition of recombinant MARK3 (unknown origin) at 10 uM by DSF assay relative to staurosporine. In outline: as §1
Assay [5] addresses Cyclin-dependent kinase 2 (Homo sapiens) (UniProt P24941). Put plainly: Inhibition of recombinant CDK2 (unknown origin) at 10 uM by DSF assay relative to staurosporine. Put shortly: as §1

Structures are written as SMILES.

Chain of Glycogen synthase kinase-3 beta (P49841 whole entry, looked up): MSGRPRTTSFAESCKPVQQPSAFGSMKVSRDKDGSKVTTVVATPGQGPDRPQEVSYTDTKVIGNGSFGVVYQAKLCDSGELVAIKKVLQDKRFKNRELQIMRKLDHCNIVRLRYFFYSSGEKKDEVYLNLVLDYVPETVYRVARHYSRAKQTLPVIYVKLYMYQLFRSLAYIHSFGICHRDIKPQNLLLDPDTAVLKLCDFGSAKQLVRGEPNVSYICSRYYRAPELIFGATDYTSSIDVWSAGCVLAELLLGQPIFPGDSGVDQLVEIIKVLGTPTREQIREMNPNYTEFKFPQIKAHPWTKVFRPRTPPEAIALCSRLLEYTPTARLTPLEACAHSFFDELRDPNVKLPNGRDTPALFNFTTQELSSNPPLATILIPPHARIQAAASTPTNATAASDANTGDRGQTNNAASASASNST
Chain of MAP/microtubule affinity-regulating kinase 3 (Homo sapiens) (P27448 whole entry, looked up): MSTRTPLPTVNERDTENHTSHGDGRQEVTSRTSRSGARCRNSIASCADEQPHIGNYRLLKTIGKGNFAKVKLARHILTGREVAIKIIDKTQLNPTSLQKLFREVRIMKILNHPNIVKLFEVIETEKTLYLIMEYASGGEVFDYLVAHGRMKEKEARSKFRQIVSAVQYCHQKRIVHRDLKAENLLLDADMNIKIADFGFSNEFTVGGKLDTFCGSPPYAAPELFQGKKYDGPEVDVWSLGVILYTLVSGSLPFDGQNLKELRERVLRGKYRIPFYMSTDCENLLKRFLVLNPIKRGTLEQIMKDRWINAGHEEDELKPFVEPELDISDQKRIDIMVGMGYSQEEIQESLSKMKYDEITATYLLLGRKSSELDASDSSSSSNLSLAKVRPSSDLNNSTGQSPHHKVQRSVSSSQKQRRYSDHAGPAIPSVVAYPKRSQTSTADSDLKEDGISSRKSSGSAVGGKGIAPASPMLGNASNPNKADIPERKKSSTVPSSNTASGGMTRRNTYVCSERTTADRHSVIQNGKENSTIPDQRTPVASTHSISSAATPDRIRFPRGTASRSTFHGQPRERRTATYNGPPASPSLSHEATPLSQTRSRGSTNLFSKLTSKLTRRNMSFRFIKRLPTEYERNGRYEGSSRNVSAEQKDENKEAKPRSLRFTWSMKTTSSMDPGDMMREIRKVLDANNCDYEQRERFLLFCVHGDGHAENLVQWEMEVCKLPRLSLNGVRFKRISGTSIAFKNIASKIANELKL

Take `O=C1NCCc2ccc(cc2)Nc2nccc(n2)Nc2cc1[nH]n2`: the ΔTm in assay [1] amounted to 8.4 °C; in assay [2], 3.8 °C; in assay [3], 3.2 °C. Further, the figures for the inhibition in assay [4] and in assay [5] were 22% and 25%, respectively.

The values above are taken from ChEMBL document CHEMBL5247671, “Design and Synthesis of Pyrazole-Based Macrocyclic Kinase Inhibitors Targeting BMPR2” (ACS Med Chem Lett, 2023).
